What was measured:
Rattus norvegicus [1] = experiment: Inhibition of sorbitol accumulation in sciatic nerves from streptozotocin-diabetic rats dosed at 3*25 mg/kg over 27h.; assay type: functional, Sciatic nerve
[2] = molecular target: T1, Aldo-keto reductase family 1 member B1 (Homo sapiens, UniProt P15121); experiment: Inhibitory activity against human placental aldose reductase
Rattus norvegicus [3] = experiment: Effective dose was tested against the inhibition of sorbitol accumulation in sciatic nerves from streptozotocin-diabetic rats dosed at 3*25 mg/kg over 27h.; assay type: functional; details: Sciatic nerve
Rattus norvegicus [4] = experiment: Plasma concentration at 3h after the last dose of 25 mg/kg for 5 days.; assay type: functional
Rattus norvegicus [5] = experiment: In vivo inhibition of sorbitol accumulation in sciatic nerves from streptozotocin-diabetic rats dosed at 1*25 mg/kg over 5 days.; assay type: functional, Sciatic nerve
Rattus norvegicus [6] = experiment: In vivo inhibition of sorbitol accumulation in sciatic nerves from streptozotocin-diabetic rats dosed at 3*25 mg/kg over 27h.; assay type: functional, Sciatic nerve
Rattus norvegicus [7] = experiment: Inhibition of sorbitol accumulation in sciatic nerves from streptozotocin-diabetic rats dosed at 3*10 mg/kg over 27h.; assay type: functional, Sciatic nerve
Outline: (§1)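 Male Sprague-Dawley rats (180–220 g, 42–54 days) made diabetic with streptozotocin 85 mg/kg at 0 h. Oral gavage at 4, 7 and 24 h, dose quoted per time point. Sciatic nerve sorbitol measured with sorbitol dehydrogenase/NAD in pH 9.4 glycine. Mean (±SEM) percent inhibition against untreated diabetic controls, Student's t test on absolute sorbitol.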

[8] = molecular target: T1, Aldo-keto reductase family 1 member B1; experiment: Compound was tested in vitro for its inhibitory activity against human placental aldose reductase
Rattus norvegicus [9] = experiment: Nerve concentration at 3h after the last dose of 25 mg/kg for 5 days.; assay type: functional
Rattus norvegicus [10] = experiment: Inhibition of sorbitol accumulation in sciatic nerves from streptozotocin-diabetic rats dosed at 3*50 mg/kg over 27h.; assay type: functional, Sciatic nerve; outline: as §1
Rattus norvegicus [11] = experiment: Inhibition of sorbitol accumulation in sciatic nerves from streptozotocin-diabetic rats dosed at 3*100 mg/kg over 27h.; assay type: functional, Sciatic nerve; outline: as §1
[12] = molecular target: T1, Aldo-keto reductase family 1 member B1; experiment: ARI(aldose reductase inhibitor) enantiospecificity against human placental aldose reductase.

Row | SMILES | Inhibition (Rattus norvegicus [1]) [%] | IC50 [2] [nM] | ED50 (Rattus norvegicus [3]) [mg/kg] | further results
1 | C1CCC(NC2CCCCC2)CC1.O=C(O)C[C@]1(O)C[C@@H](C(=O)c2ccccc2)Oc2ccc(F)cc21 | 1 | 1390 | – | –
2 | C[C@@H]1COc2ccc(F)cc2[C@]1(O)CC(=O)O | – | 11000 | – | –
3 | O=C(O)C[C@@]1(O)c2cc(F)ccc2O[C@@H]2CCCC[C@@H]21 | – | 11000 | – | –
4 | Cc1cc2c(cc1[N+](=O)[O-])[C@](O)(CC(=O)O)C[C@@H](C)O2 | 39 | 90 | 35 | –
5 | C[C@@H]1C[C@@](O)(CC(=O)O)c2cc([N+](=O)[O-])c(Cl)cc2O1 | 67 | 110 | 14.9 | –
6 | C[C@@H]1C[C@@](O)(CC(=O)O)c2ccc(F)cc2O1 | – | 5420 | – | –
7 | C[C@@H]1C[C@@](O)(CC(=O)O)c2cc(Cl)cc(Cl)c2O1 | 48 | 1000 | 26.6 | –
8 | C[C@@H]1C[C@@](O)(CC(=O)O)c2cc(Cl)c(Br)cc2O1 | – | 70 | 11.3 | Tissue levels (Rattus norvegicus [4]): 12.7 µg/mL; Inhibition (Rattus norvegicus [5]): 33%; Inhibition (Rattus norvegicus [6]): 46%; Inhibition (Rattus norvegicus [7]): 46%; IC50 [8]: 50 nM; Tissue levels (Rattus norvegicus [9]): 3.11 µg/mL
9 | C[C@@H]1C[C@@](O)(CC(=O)O)c2cccc(Cl)c2O1 | – | 5700 | – | –
10 | O=C(O)C[C@]1(O)C[C@@H](c2ccccc2)Oc2ccc(F)cc21 | – | 2670 | – | Inhibition (Rattus norvegicus [10]): 3%
11 | CC(C)(C)[C@@H]1C[C@@](O)(CC(=O)O)c2cc(F)ccc2O1 | 29 | 360 | 47.6 | –
12 | C[C@@H]1C[C@@](O)(CC(=O)O)c2cc(Br)ccc2O1 | 21 | 1670 | 60.8 | –
13 | CCc1cc2c(cc1Cl)[C@](O)(CC(=O)O)C[C@@H](C)O2 | – | 100 | 13.6 | Inhibition (Rattus norvegicus [7]): 40%
14 | C[C@@H]1C[C@@](O)(CC(=O)O)c2ccc(Cl)cc2O1 | 0 | 3320 | – | –
15 | C[C@@H]1C[C@@](O)(CC(=O)O)c2c(Cl)cccc2O1 | – | 43500 | – | –
16 | CC[C@@H]1C[C@@](O)(CC(=O)O)c2cc(F)ccc2O1 | 27 | 620 | 50.6 | –
17 | O=C(O)C[C@]1(O)C[C@@H](CCc2ccccc2)Oc2ccc(F)cc21 | 5 | 1140 | – | –
18 | C[C@@H]1C[C@@](O)(CC(=O)O)c2cc(Cl)c(F)cc2O1 | – | 390 | 19 | Tissue levels (Rattus norvegicus [4]): 13.4 µg/mL; Inhibition (Rattus norvegicus [5]): -30%; Inhibition (Rattus norvegicus [6]): 29%; Inhibition (Rattus norvegicus [7]): 29%; IC50 [8]: 410 nM; Tissue levels (Rattus norvegicus [9]): 2.35 µg/mL
19 | C[C@@H]1C[C@@](O)(CC(=O)O)c2c(Cl)cc(Cl)cc2O1 | – | 29400 | – | –
20 | C[C@@H]1C[C@@](O)(CC(=O)O)C2=C(C=CCC2(C)[N+](=O)[O-])O1 (some centres undefined) | -31 | 1630 | – | –
21 | CC1(C)C[C@@](O)(CC(=O)O)c2cc(Cl)c(Cl)cc2O1 | 6 | 1860 | – | –
22 | C[C@@H]1C[C@@](O)(CC(=O)O)c2c(ccc(F)c2Br)O1 | – | 4500 | – | –
23 | C[C@@H]1C[C@@](O)(CC(=O)O)c2cc(Cl)c3ccccc3c2O1 | 45 | 400 | 29.1 | –
24 | C[C@@H]1C[C@@](O)(CC(=O)O)c2cc(C#N)c(F)cc2O1 | – | 130 | 29.2 | Inhibition (Rattus norvegicus [7]): 15%
25 | C[C@@H]1C[C@@](O)(CC(=O)O)c2ccc(Cl)c(Cl)c2O1 | – | 780 | – | –
26 | Cc1cc(Cl)cc2c1O[C@H](C)C[C@@]2(O)CC(=O)O | 28 | 1180 | 49 | –
27 | CC1(C)C[C@@](O)(CC(=O)O)c2cc([N+](=O)[O-])ccc2O1 | 37 | 400 | 37.2 | –
28 | CC1(C)C[C@@](O)(CC(=O)O)c2cc(F)ccc2O1 | – | 3460 | 83.2 | Inhibition (Rattus norvegicus [11]): 56%

Row | SMILES | Inhibition (Rattus norvegicus [1]) [%] | IC50 [2] [nM] | ED50 (Rattus norvegicus [3]) [mg/kg] | further results
29 | CC(C)[C@@H]1C[C@@](O)(CC(=O)O)c2cc(F)ccc2O1 | -7 | 570 | – | –
30 | C[C@@H]1C[C@@](O)(CC(=O)O)c2c(ccc(Cl)c2[N+](=O)[O-])O1 | – | 95500 | – | –
31 | O=C(O)C[C@]1(O)CCOc2ccc(F)cc21 | – | 600 | 71.4 | Inhibition (Rattus norvegicus [11]): 61%
32 | C[C@@H]1C[C@@](O)(CC(=O)O)c2cc(F)c(Br)cc2O1 | – | 90 | 4.94 | Tissue levels (Rattus norvegicus [4]): 8.8 µg/mL; Inhibition (Rattus norvegicus [5]): 44%; Inhibition (Rattus norvegicus [6]): 73%; Inhibition (Rattus norvegicus [7]): 73%; IC50 [8]: 120 nM; Tissue levels (Rattus norvegicus [9]): 1.31 µg/mL
33 | COc1cc2c(cc1Cl)[C@](O)(CC(=O)O)C[C@@H](C)O2 | 53 | 190 | 36.5 | –
34 | COc1ccc2c(c1)[C@](O)(CC(=O)O)C[C@@H](C)O2 | – | 281000 | – | –
35 | C[C@@H]1C[C@@](O)(CC(=O)O)c2ccccc2O1 | – | 14800 | – | Inhibition (Rattus norvegicus [10]): 9%
36 | Cc1ccc2c(c1)[C@](O)(CC(=O)O)C[C@@H](C)O2 | -16 | 11300 | – | –
37 | C[C@@H]1C[C@@](O)(CC(=O)O)c2cc([N+](=O)[O-])ccc2O1 | 74 | 80 | 12 | –
38 | C[C@H]1Oc2ccc(F)cc2[C@](O)(CC(=O)O)[C@H]1C | 29 | 910 | 47.6 | –
39 | CC(=O)c1ccc2c(c1)[C@](O)(CC(=O)O)C[C@@H](C)O2 | 5 | 650 | – | –
40 | C[C@@H]1C[C@@](O)(CC(=O)O)c2cc(Br)cc(Cl)c2O1 | – | 5160 | – | –
41 | Cc1cc2c(cc1Cl)[C@](O)(CC(=O)O)C[C@@H](C)O2 | 72 | 240 | 12.7 | –
42 | C[C@@H]1C[C@@](O)(CC(=O)O)c2cc(Cl)ccc2O1 | 67 | 820 | 14.9 | –
43 | C[C@@H]1C[C@@](O)(CC(=O)O)c2cc([N+](=O)[O-])c(F)cc2O1 | – | 70 | – | Inhibition (Rattus norvegicus [7]): 5%
44 | C[C@@H]1[C@@H](C)Oc2ccc(F)cc2[C@]1(O)CC(=O)O | – | 29400 | – | –
45 | C[C@@H]1C[C@@](O)(CC(=O)O)c2c(ccc(Cl)c2Cl)O1 | 50 | 1630 | 25 | –
46 | C[C@@H]1C[C@@](O)(CC(=O)O)c2cc(Cl)c(OCc3ccccc3)cc2O1 | – | 60 | 32 | Inhibition (Rattus norvegicus [7]): 12%
47 | C[C@@H]1C[C@@](O)(CC(=O)O)c2cc(Cl)c(Cl)cc2O1 | – | – | – | IC50 [12]: 5620 nM
48 | C[C@@H]1C[C@@](O)(CC(=O)O)c2cc(S(C)(=O)=O)ccc2O1 | – | 8220 | – | –
49 | C[C@@H]1C[C@@](O)(CC(=O)O)c2ccc(C(=O)O)cc2O1 | 48 | 70 | 26.6 | –
50 | CCC[C@@H]1C[C@@](O)(CC(=O)O)c2cc(F)ccc2O1 | 16 | 970 | 70.8 | –
51 | C[C@@H]1C[C@@](O)(CC(=O)O)c2c(Cl)ccc(Cl)c2O1 | – | 13100 | – | –
52 | C[C@@H]1C[C@@](O)(CC(=O)O)c2cc(F)ccc2O1 | 56 | 200 | 23 | Tissue levels (Rattus norvegicus [4]): <0.5 µg/mL; Inhibition (Rattus norvegicus [5]): 13%; Inhibition (Rattus norvegicus [6]): 22%; IC50 [8]: 310 nM; Inhibition (Rattus norvegicus [10]): 81%; Inhibition (Rattus norvegicus [11]): 92%
53 | C[C@@H]1C[C@@](O)(CC(=O)O)c2cc(F)c(F)cc2O1 | – | 250 | 5.94 | Tissue levels (Rattus norvegicus [4]): 2.19 µg/mL; Inhibition (Rattus norvegicus [5]): -20%; Inhibition (Rattus norvegicus [6]): 67%; Inhibition (Rattus norvegicus [7]): 67%; IC50 [8]: 350 nM; Tissue levels (Rattus norvegicus [9]): <0.1 µg/mL
54 | CC1(C)C[C@@](O)(CC(=O)O)c2c(ccc(Cl)c2Cl)O1 | – | 14800 | – | –
55 | C[C@@H]1C[C@@](O)(CC(=O)O)c2cc(F)c(Cl)cc2O1 (stereo in doubt; 23) | 76 | 60 | 5.1 | Tissue levels (Rattus norvegicus [4]): 14.2 µg/mL; IC50 [12]: 49.3 nM; Inhibition (Rattus norvegicus [5]): 55%; Inhibition (Rattus norvegicus [6]): 72%; IC50 [8]: 12 nM; Tissue levels (Rattus norvegicus [9]): 1.85 µg/mL
